T cruzi repl – inhibitors of intracellular T. cruzi growth, primary screen, luminescence, NIH3T3 host cells. inhibition, % (concentration not given with the values). hit rate 1.4% among 300,000. T. cruzi beta-gal in NIH3T3, 90 h;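 active = mean inhibition across valid replicates above about 55%, limit read from the data; inconclusive = mean below that limit but half or more replicates reach it; inactive = mean below it, under half of replicates reach it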;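 also: signal also drops with host cell toxicity which is not excluded here; higher percent means less beta-gal luminescence so fewer parasites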
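compound dosing = single 50 nL compound addition per well in DMSO | material = NIH/3T3 host cells with β-galactosidase reporter T. cruzi | input = 5,000 host fibroblasts per well | timing = ≥90 h infection period, 3 h prior cell attachment | read-out basis = percent inhibition of parasite-derived β-gal signal | detection = GalScreen β-gal luminescence, detergent lysis, 60 min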
Mdm2-MdmX inh – inhibitors of human Mdm2-MdmX association, primary screen, cell-based, luminescence, split luciferase, SaOS-2, uHTS; inhibition, % at 8 µM; hit rate 3% among 330,000; SaOS-2 split-luciferase Mdm2/MdmX complementation;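 active = inhibition of at least 50% at 8 µM in the primary screen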
Target sequence (O15151 whole entry, looked up): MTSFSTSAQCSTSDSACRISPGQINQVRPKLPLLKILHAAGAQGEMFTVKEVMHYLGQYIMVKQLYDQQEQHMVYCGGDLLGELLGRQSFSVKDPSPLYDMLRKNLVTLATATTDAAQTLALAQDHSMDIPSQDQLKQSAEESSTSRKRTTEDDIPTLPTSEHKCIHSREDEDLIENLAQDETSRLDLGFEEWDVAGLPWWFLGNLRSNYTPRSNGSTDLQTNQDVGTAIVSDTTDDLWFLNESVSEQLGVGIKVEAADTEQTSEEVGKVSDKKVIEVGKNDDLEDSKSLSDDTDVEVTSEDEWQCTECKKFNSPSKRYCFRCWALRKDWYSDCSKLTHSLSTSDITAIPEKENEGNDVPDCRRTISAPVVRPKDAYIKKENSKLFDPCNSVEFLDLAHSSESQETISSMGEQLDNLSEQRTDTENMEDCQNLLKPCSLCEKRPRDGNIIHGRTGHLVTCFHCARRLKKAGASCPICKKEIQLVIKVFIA
Target sequence (Q00987 whole entry, looked up): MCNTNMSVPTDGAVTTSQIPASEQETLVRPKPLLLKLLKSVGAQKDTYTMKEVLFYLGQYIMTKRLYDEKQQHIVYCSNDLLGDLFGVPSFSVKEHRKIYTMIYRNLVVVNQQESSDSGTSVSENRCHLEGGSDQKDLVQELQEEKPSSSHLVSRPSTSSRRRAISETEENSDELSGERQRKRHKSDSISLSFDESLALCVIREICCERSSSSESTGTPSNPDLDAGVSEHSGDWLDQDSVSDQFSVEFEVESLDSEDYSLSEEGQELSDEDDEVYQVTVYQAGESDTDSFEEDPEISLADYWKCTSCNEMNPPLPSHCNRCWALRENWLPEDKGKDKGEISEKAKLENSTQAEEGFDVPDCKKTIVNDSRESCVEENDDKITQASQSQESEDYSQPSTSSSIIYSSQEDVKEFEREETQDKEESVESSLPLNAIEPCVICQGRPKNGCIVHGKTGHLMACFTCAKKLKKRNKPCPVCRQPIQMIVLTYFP
Calb FLC – C. albicans growth inhibition with fluconazole, primary screen, CaCi-2 strain, Alamar Blue fluorescence | growth inhibition, % (no concentration beside the values) | hit rate 0.57% among 300,000 | C. albicans CaCi-2 + fluconazole, 48 h;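 active = growth inhibition above about 58% in most replicates, limit read from the data, passing the limit was not always enough; inconclusive = exactly half the replicates above a set limit; inactive = most replicates below a set limit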;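 also: all wells also contain fluconazole at 8 µg/ml as a sub-toxic cotreatment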
NLRP3 yeast inh – NALP3 inflammasome inhibitors in reconstituted yeast, primary screen, luminescence, uHTS; Yeast reconstituted NLRP3/ASC/caspase-1, beta-gal luminescence, 24 h; inhibition, % at 10 µM; hit rate 0.39% among 330,000; AID 2825, 2010;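 active = inhibition of 50% or more; inactive = inhibition below 50%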
CSC inhib – cancer stem cell viability inhibitors, primary screen, luminescence. cancer stem cell-like cells viability. inhibition, % at 7.5 µM. hit rate 1.1% among 300,000. AID 2717, 2010; in the data active = inhibition above about 75%; inconclusive = no clear call, values can overlap the other calls; tested in HMLE shEcad cells
Beta cell apopt – inhibitors of cytokine-induced beta cell apoptosis, primary screen, luminescence; protection from apoptosis, % (no concentration beside the values); hit rate 0.8% among 300,000; INS-1E cytokine-induced death, ATP luminescence, 48 h; percent of positive-control rescue, neutral wells zero;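 active = Every replicate reaches about 75%, or at least half do and their mean reaches it too, limit read from the data; inconclusive = At least half of replicates reach the limit but their mean does not; inactive = Under half of replicates reach the limit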;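 also: higher means more ATP so stronger rescue from cytokine killing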
NALP3 yeast conf – NALP3 inhibitors retested in yeast, confirmation, luminescence, single concentration | shares compounds with NLRP3 yeast inh | yeast expressing human NALP3 | inhibition, % at 10 µM | hit rate 81% among 1,300 | AID 435006, 2010; in the data active = inhibition above about 48%
Casp1 ASC ctr – CASP1-PYCARD signaling inhibition in yeast, confirmatory test, counterassay for NLRP3 inhibitor program, one-dose; hit rate 66% among 1,000; yeast expressing Caspase-1-ASC, luminescence counter screen; shares compounds with NLRP3 yeast inh; inhibition, % at 10 µM; AID 488784, 2010
NALP3 retest – NALP3 inhibitors in yeast, repeat test, confirmation, luminescence, single concentration, retest; shares compounds with NLRP3 yeast inh; yeast expressing human NALP3, luminescence read-out; inhibition, % at 10 µM; hit rate 53% among 1,000; AID 488794, 2010
Of the large screens only hits and unclear results are named; the others gave an inactive call (follow-up assays come after a bar, where shown). Shown are actives, neighbours in structure and some others; about 5.3% of the full set was active somewhere. Rule as the data show it, unless noted: active = inhibition above about 50%; inactive = the rest.

Clc1ccc(OCCn2cnc3ccccc32)c(Cl)c1	NLRP3 yeast inh 71 | NALP3 yeast conf 62 | Casp1 ASC ctr 77 | NALP3 retest 63
COC(=O)c1cc(C(=O)c2cccc(Cl)c2Cl)cn1C	Calb FLC inconclusive, NLRP3 yeast inh 61 | NALP3 yeast conf 73 | Casp1 ASC ctr 63 | NALP3 retest inactive
COC1(OC)N=C(N)C2(C#N)C(c3ccc(F)cc3)C12C#N (stereo not given)	none
COc1cccc2cc(-c3nc4ccccc4[nH]3)c(=O)oc12	NLRP3 yeast inh 57 (no result: Beta cell apopt) | NALP3 yeast conf 54 | Casp1 ASC ctr inactive | NALP3 retest inactive
C/C(=C\C(=O)c1c(O)cc(C)oc1=O)N(C)C	none (no result: Beta cell apopt)
CC(=O)Nc1nc(-c2ccc3ccccc3c2)cs1	none
CCOc1cc(/C=N\Nc2ccc([N+](=O)[O-])cc2)ccc1OCC(=O)Nc1ccc(C)c(C)c1	none
CCC(=O)Nc1cccc(C(=O)/C=C/c2cccs2)c1	none
N#C/C(=C\c1ccc(O)cc1)c1nc2ccccc2o1	NLRP3 yeast inh 71.0 | NALP3 yeast conf 77.2 | Casp1 ASC ctr 84.9 | NALP3 retest 80.0
CN(C)c1nc(Oc2ccc(=O)n(C)n2)nc(N2CCOCC2)n1	none
Cc1ccc2oc(C(=O)N3CCCCCC3)c(C)c2c1	NLRP3 yeast inh 53 | NALP3 yeast conf 62 | Casp1 ASC ctr 59 | NALP3 retest 52
Cc1ccc(-c2cnn(-c3cccc(C(F)(F)F)c3)c2N)cc1	NLRP3 yeast inh 57 (no result: CSC inhib) | NALP3 yeast conf 66 | Casp1 ASC ctr inactive | NALP3 retest inactive
CCCCc1ccc(NC(=S)NCc2ccc(OC)cc2)cc1	NLRP3 yeast inh 50 (no result: CSC inhib) | NALP3 yeast conf 72 | Casp1 ASC ctr 55 | NALP3 retest inactive
CC(Oc1ccc(F)cc1)C(=O)N(CCC1=CCCCC1)c1c(N)n(Cc2ccccc2)c(=O)[nH]c1=O (stereo not given)	none
Cc1noc(/C=C/c2cccnc2)c1[N+](=O)[O-]	T cruzi repl 58.9, NLRP3 yeast inh 80.1 | NALP3 yeast conf 87.3 | Casp1 ASC ctr 84.6 | NALP3 retest 54.2
CCN(CC)c1ccc(Nc2nc(Cl)ncc2Br)cc1	NLRP3 yeast inh 54 | NALP3 yeast conf 64 | Casp1 ASC ctr 54 | NALP3 retest inactive
O=C(C[n+]1cc(-c2ccc(Cl)cc2)n2c1CCC2)Nc1nc(-c2ccccc2)cs1	none
Cc1cccc(NC(=O)c2ccc(S(=O)(=O)N3CCCCC3)cc2)c1	NLRP3 yeast inh 52 | NALP3 yeast conf 60 | Casp1 ASC ctr 60 | NALP3 retest 52
Cc1cc(C)c(C)c(S(=O)(=O)NC2CCCCC2)c1C	NLRP3 yeast inh 53 | NALP3 yeast conf inactive | Casp1 ASC ctr inactive | NALP3 retest inactive
Cc1ccccc1C(=O)Nc1nnc(-c2ccco2)s1	NLRP3 yeast inh 62.1 | NALP3 yeast conf 48.9 | Casp1 ASC ctr inactive | NALP3 retest inactive
COc1nc(C)ccc1-c1noc(-c2cccnc2)n1	none
C=CCN(C(=O)c1csnn1)C(C(=O)NC1CCCC1)c1ccc(Cl)cc1 (stereo not given)	none
Cc1ccc([N+](=O)[O-])cc1S(=O)(=O)Nc1ccc(O)c(Sc2ncn[nH]2)c1	none
O=C(NC1CC1)c1cc2c(s1)-c1ccccc1OC2	NLRP3 yeast inh 60 | NALP3 yeast conf 74 | Casp1 ASC ctr 57 | NALP3 retest inactive
CC1CCN(c2ncnc3c2cnn3-c2ccccc2)CC1	NLRP3 yeast inh 52.7 (no result: Beta cell apopt) | NALP3 yeast conf 60.4 | Casp1 ASC ctr inactive | NALP3 retest inactive
Cc1cc(C(=O)NCCN2CCOCC2)ccc1[N+](=O)[O-]	none
COc1ccc(C(=O)NNC(=O)C2CC=CCC2)cc1 (stereo not given)	none
Oc1ccc(Cl)cc1N=Nc1ccccc1	T cruzi repl inconclusive
Cc1ccc(NC(=O)CCC(=O)N/N=C/c2ccccc2O)cc1	none
COc1cccc(CN(C)C(=O)c2csc3c2CCCC3)c1OC	NLRP3 yeast inh 51 | NALP3 yeast conf inactive | Casp1 ASC ctr 50 | NALP3 retest inactive
C=CCOc1nc2c(c(=O)n(Cc3ccc(Cl)cc3)c(=O)n2C)n1C	NLRP3 yeast inh 55.1 | NALP3 yeast conf inactive | Casp1 ASC ctr inactive | NALP3 retest inactive
CC1=C(C)CC(C(=O)Nc2nc(-c3ccc(F)cc3)c(C)s2)C(C(=O)O)C1 (stereo not given)	none
c1ccc2c(c1)CSc1ccccc1N2	NLRP3 yeast inh 53 (no result: Beta cell apopt) | NALP3 yeast conf inactive
COc1ccccc1C(=O)Nc1nnc(-c2ccco2)s1	NLRP3 yeast inh 55.5 | NALP3 yeast conf 57.0 | Casp1 ASC ctr 68.1 | NALP3 retest 54.7
c1ccc(-c2n[nH]c3ccccc23)cc1	NLRP3 yeast inh 65 | NALP3 yeast conf 85 | Casp1 ASC ctr 70 | NALP3 retest 63
O=S(=O)(c1ccc(N2CCCC2)cc1)C(F)(F)F	NLRP3 yeast inh 56 | NALP3 yeast conf 59 | Casp1 ASC ctr 59 | NALP3 retest inactive
Cc1nc2ccc(Nc3nc4cc(S(=O)(=O)N5CCOCC5)ccc4o3)cc2s1	none | NALP3 yeast conf inactive | Casp1 ASC ctr inactive | NALP3 retest inactive
O=C(Nc1ccc2c(c1)OCCO2)c1cccc(Cl)c1	NLRP3 yeast inh 53 (no result: Beta cell apopt) | NALP3 yeast conf 70 | Casp1 ASC ctr inactive | NALP3 retest inactive
CCN=c1sc(C(=O)NCCc2ccccc2)cc(=O)n1CC	none
O=C(NNC(=S)Nc1ccc(Br)cc1)c1cccnc1	NLRP3 yeast inh 53 | NALP3 yeast conf 50
Cn1c(N2CCCC2)nc2c1c(=O)n(Cc1ccc(Cl)cc1)c(=O)n2C	NLRP3 yeast inh 73.7 (no result: Beta cell apopt) | NALP3 yeast conf inactive
CC(C)(C)NC(=O)c1ccc2c3c(cccc13)CC2	none
COc1cc(C2=NOC(C(=O)NCc3cccs3)C2)cc(OC)c1OC (stereo not given)	none
